Source: PubChem
CHRM4 antagonist: blocks acetylcholine activation of human M4 receptor | inhibition, % at 3 µM | actives 0.73% (n = 360,000) | AID 624125 | CHO-hM4 cells, ACh EC80, Fluo-8 calcium fluorescence | P08173;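 active means inhibition above its plate's cutoff, the mean inhibition of sample wells plus 3 SD, cut at about 27% in these data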
M4 ag: agonists of human muscarinic M4 receptor (CHRM4); P08173; CHO-K1 hM4/Gqi5, Fluo-8 calcium fluorescence; vehicle 0%, full acetylcholine response 100%; activation, % at 3 µM; actives 0.14% (n = 360,000); AID 624127;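 active means activation above the run mean over all test wells plus 3 SD, cut at about 32% in these data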;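 further: peak over basal fluorescence ratio per well then scaled between controls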
M5 PAM: potentiates acetylcholine response at human M5 receptor. P08912. CHO-K1 hM5, Fluo-8 calcium, ACh EC20 PAM; 0% = ACh EC20, 100% = ACh EC100. activation, % at 3 µM. actives 0.3% (n = 360,000). AID 624038;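 active means activation above the run cutoff, the mean activation of all test compounds plus 3 SD, cut at about 18% in these data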
Target sequence (P08912 whole entry, looked up): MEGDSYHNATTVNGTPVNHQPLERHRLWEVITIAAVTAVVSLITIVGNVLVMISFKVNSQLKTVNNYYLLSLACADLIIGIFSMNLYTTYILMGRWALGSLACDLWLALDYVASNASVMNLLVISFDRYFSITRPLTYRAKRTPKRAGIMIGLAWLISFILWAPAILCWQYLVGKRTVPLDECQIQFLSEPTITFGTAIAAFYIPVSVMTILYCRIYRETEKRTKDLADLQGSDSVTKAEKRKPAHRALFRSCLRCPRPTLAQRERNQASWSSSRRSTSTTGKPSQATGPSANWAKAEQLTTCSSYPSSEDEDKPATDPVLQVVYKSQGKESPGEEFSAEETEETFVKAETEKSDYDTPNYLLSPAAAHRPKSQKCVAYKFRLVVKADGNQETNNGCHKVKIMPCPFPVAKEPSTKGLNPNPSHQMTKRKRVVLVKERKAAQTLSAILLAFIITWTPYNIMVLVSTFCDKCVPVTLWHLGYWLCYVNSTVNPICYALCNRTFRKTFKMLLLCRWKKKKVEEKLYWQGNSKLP
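Measured by: Fluo-8 calcium fluorescence; material: human M5 receptor in CHO-K1 cells; schedule: Post-acetylcholine fluorescence recording 140 s; benchmarks: low control EC20 acetylcholine (0%), high control EC100 acetylcholine (100%); read-out: Max/basal fluorescence ratio as % of EC20–EC100 ACh window; compound: single dose, 3 µM nominal final test concentration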
CHRM5 agonist: agonists of human muscarinic M5 receptor (CHRM5); P08912; CHO-K1 hM5 cells, Fluo-8 calcium fluorescence; 0% DMSO wells, 100% maximal acetylcholine response; AID 624037; actives 0.19% (n = 360,000); activation, % at 3 µM;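 active means activation above the run's mean over test compounds plus 3 SD, cut at about 23% in these data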;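 further: signal is peak over basal fluorescence ratio across the kinetic read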
M5 antag: antagonists of human muscarinic M5 receptor (CHRM5) | P08912 | CHO-hM5 cells, Fluo-8 calcium fluorescence, ACh EC80 | inhibition, % at 3 µM | actives 0.59% (n = 360,000);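 active means inhibition above a per-plate cutoff, the mean of that plate's test compounds plus 3 SD, cut at about 27% in these data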
M4 PAM: potentiates acetylcholine response at human M4 receptor | P08173 | CHO-K1 hM4/Gqi5, Fluo-8 calcium fluorescence, ACh EC20; 0% = ACh EC20, 100% = maximal ACh | activation, % at 3 µM | actives 0.4% (n = 360,000);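 active means activation above its plate's cutoff, the mean activation of sample wells plus 3 SD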
Each line names hits and unclear results; the compound was inactive in the other large screens; ! = not active in a repeat. Compounds with a hit are over-represented: about 1.8% of the library has one in this group of screens.

C=CCn1c2c(c(=O)[nH]c1=S)CN(C(C)c1ccccc1)CN2 (stereo not given)	none
COC(=O)[C@@]1(Sc2ccc(C)cc2)CC(=O)N(c2ccccc2)[C@@H]1c1ccccc1	CHRM4 antagonist 40, M5 antag 30
O=C(CSc1nnc(C2CC2)n1Cc1ccccc1)N1CCNC1=O	none
COc1ccc(S(=O)(=O)N2CCCCC2)cc1NC(=O)CCNC(=O)c1ccc(Cl)cc1	none
COc1ccccc1C(C)NCC(=O)NCc1ccc(C)cc1 (stereo not given)	none
CCOC(=O)[C@]12CCC=C1N(Cc1ccc3c(c1)OCO3)C(=O)[C@H](CC(=O)NCC13CC4CC(CC(C4)C1)C3)C2	none
CCOc1ccc(NC(=O)CN(C)C(=O)c2cccnc2Sc2ccc(C)c(C)c2)cc1OCC	M5 PAM 22
Cc1cc(/C=C2/SC(=S)N(c3cccc(Cl)c3)C2=O)c(C)n1-c1cccnc1	CHRM4 antagonist 34
COc1ccc(S(=O)(=O)Nc2cc3[nH]c(=O)oc3cc2C)cc1	none
Cc1ccc2c(c1)NC(=O)C(CC(=O)Nc1ccc(CN3CCC(C)CC3)cc1)O2 (stereo not given)	CHRM4 antagonist 98.7, M5 antag 71.1
COc1cc(Cc2nc3ccccc3n2C(C)c2nc3ccccc3[nH]2)cc(OC)c1 (stereo not given)	none
CN1CCN(CC(=O)N2c3ccccc3Sc3ccccc32)CC1	CHRM4 antagonist 67, M5 antag 64
O=C(c1ccc2c(c1)OCCO2)N1CCCCC1	M4 PAM 27
Cc1ccccc1CNC(=O)c1ccccc1NS(C)(=O)=O	M5 PAM 19
O=C(NCc1cccnc1)c1cc(C2CCCCN2S(=O)(=O)Cc2ccccc2)on1 (stereo not given)	none
CS(=O)(=O)N(CC(=O)N1CCCCCC1)c1ccccc1	none
O=C(CN1CCCCCC1)N1c2ccccc2C=Cc2ccccc21	CHRM4 antagonist 95, M5 antag 80
CCc1nc2ccc(C(=O)NCCOc3ccc(OC)cc3)cn2c1N(CCC(C)C)CCN(C)C	none
Cc1cc2c(cc1C)-n1nnnc1C(N1CCCC1)C(=O)N2 (stereo not given)	none
O=C(O)CC(NNC(=O)c1ccccc1)C(=O)Nc1cccc([N+](=O)[O-])c1 (stereo not given)	none
C#Cc1ccc([C@H]2C=C(C(=O)NCc3ccccc3)O[C@@H](OCC)[C@@H]2CCCO)cc1	M5 antag 34
Cc1nn(-c2ccccc2)c2nc(=O)n(-c3ccccc3)cc12	none
COC(=O)CSc1nc(-c2ccccc2)nc2ccc(F)cc12	none
CCOc1ccc(CCN2C(=S)N([C@@H](Cc3ccc(O)cc3)CN3CCC[C@@H]3CN3C(=S)NC[C@@H]3CC(C)C)C[C@@H]2Cc2ccccc2)cc1	M4 PAM 23
O=C(OCCC12CC3CC(CC(C3)C1)C2)c1ccc(NCc2cc(O)ccc2O)cc1	M5 PAM 27
Cc1cccc(CS(=O)(=O)c2nnc([C@H](Cc3ccccc3)NC(=O)OC(C)(C)C)o2)c1	CHRM4 antagonist 67
O=C(N/N=C/c1ccco1)c1cccc([N+](=O)[O-])c1	M4 PAM 28
O=[N+]([O-])c1ccc(CN2CCC(Cc3ccccc3)CC2)cc1	none
COc1ccc(-c2cc(C(=O)N3CCN(c4ccccc4O)CC3)c3ccccc3n2)cc1	CHRM4 antagonist 29
O=C(CSc1nnc(CNc2ccc(F)cc2)o1)c1ccccc1	M4 PAM 23
COc1ccc(N2CCN(CCNC(=O)Nc3ccc(C)cc3Cl)CC2)cc1	none
OCC1CCCN(c2nc(CN3CCCCC3)nc3scc(-c4ccccc4)c23)C1 (stereo not given)	none
Nc1nc2ccccc2cc1C(=O)NCc1ccc(Cl)cc1Cl	none
CC(=O)c1ccccc1N(C(=O)c1ccco1)C(C(=O)NC1CCCC1)c1ccc(C)cc1 (stereo not given)	none
NCCCCNCCCN	CHRM5 agonist 75.2
O=C(COC(=O)c1nc(Cl)ccc1Cl)NC1CCS(=O)(=O)C1 (stereo not given)	none
CCCNC(=O)C12CCC(C)(c3nc4cc(C)c(C)cc4nc31)C2(C)C (stereo not given)	M5 PAM 25.5, M4 PAM 22.6
Cc1ccc(-n2nnnc2CNC(=O)c2ccc3c(c2)OCO3)cc1C	CHRM4 antagonist 63
CCCCNC(=O)c1nc(C2CCN(S(=O)(=O)c3c(F)cccc3F)CC2)oc1-c1ccccc1	none
COc1ccc(OC)c(S(=O)(=O)N2CCCCCC2)c1	none
O=[N+]([O-])c1cc(Cl)cc(/C=N/n2cnnc2)c1O	M5 PAM 25
CCc1ccccc1Oc1nc(NC(C)C)nc2ccsc12	none
Cn1nc(C(=O)NCc2ccco2)c2ccccc2c1=O	M4 PAM 23
Cc1nnsc1SCCNC(=O)Nc1ccc(Cl)cc1	M5 antag 32
COc1ccc(C(=O)N2CCCC(c3cc(C(=O)NCc4ccc(F)cc4)no3)C2)cc1 (stereo not given)	none
CCOc1cc(C(=O)N(C)Cc2cc3cc(OC)ccc3[nH]c2=O)cc(OCC)c1OCC	M4 PAM 30
c1ccc(CN2CCN(C3CCCSc4ccccc43)CC2)cc1 (stereo not given)	CHRM4 antagonist 35
O=C(Nc1ccc(-n2cnnn2)cc1)c1cc(S(=O)(=O)N2CCCC2)ccc1Cl	none
C[C@]12CCC(=O)C=C1CC[C@@H]1[C@@H]2CC[C@@]2(C)[C@H]1CC[C@@]21CCC(=O)O1	CHRM4 antagonist 30
C1CCC(C(CC2CCCCN2)C2CCCCC2)CC1 (stereo not given)	CHRM4 antagonist 35!
COc1cc2c(cc1NC(=O)C(C)Sc1ccc(NC(C)=O)cc1)oc1ccccc12 (stereo not given)	M5 antag 30
CCOc1ccc(NS(=O)(=O)c2ccc(C(=O)N3CCCC(C)C3)cc2)cc1 (stereo not given)	M4 ag 36, CHRM5 agonist 36
O=C1CCCN1CCCNS(=O)(=O)c1cccs1	none
Brc1ccc(-c2nnc3c4ccccc4nc(N4CCOCC4)n23)cc1	M4 PAM 40
CCC(C)CCN1C(Nc2ccccc2)=NC[C@@H]1C (stereo not given in full)	none
Cc1cc(C)n2nc(SCC(=O)N3CCC(C)CC3)nc2n1	none
C=CCN(CC=C)C(=O)Nc1ccc2nc(C)sc2c1	M4 PAM 21.2
CCN1C(=O)[C@@H]2[C@@H](c3ccc(SC4CCCCC4)cc3)N3CCCC[C@@]3(C(=O)OC)[C@@H]2C1=O	none
O=C(O)c1cccc(Nc2nc(Nc3ccccc3)nc(N3CCCC3)n2)c1	M4 PAM 25
